Bioassay records deposited in PubChem BioAssay by Broad Institute.
The entries come from a sample that favours hits as a whole.
T cruzi HTS: blocks T. cruzi growth inside host cells; intracellular Trypanosoma cruzi in host cells, plate reader; activity score (inhibition), % at 5.01 µM; actives 4.9% (n = 22,000); AID 651903; in the data active = activity score above about 55%; inconclusive = no clear call, values can overlap the other calls;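 note: parasites and compound incubated about four days before reading; 0% = median of neutral control wells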
YB-1 expr inh: YB-1 expression inhibition | delta delta Cp (YB-1 minus CDIP) (concentration not given with the values) | actives 0.37% (n = 30,000) | AID 434959 | U2OS, qRT-PCR YB-1 vs CDIP delta delta Cp, 16 h; stronger effect = higher value; zero = DMSO, each unit about twofold;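 active = delta delta Cp rounded down to an integer at or above 3, about 3 SD of DMSO wells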;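 note: higher means less YB-1 transcript or more CDIP transcript relative to DMSO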
INS-1E rescue: preserves ATP levels in cytokine-treated INS-1E cells. protection from cytokine-induced ATP loss, % at 10 µM. actives 0.1% (n = 20,000). INS-1E cytokine-induced death, ATP luminescence, 48 h; normalised: neutral wells 0, positive control 100;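 active = mean replicate protection from cytokine-induced ATP loss at least 50% and at least 75% of replicates each reaching 50%; inconclusive = meets only one of the two criteria, mean or replicate share; inactive = fails both the mean and replicate share criteria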
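Test system: INS-1E rat cells | Quantity: 8000 cells per well | Medium: Phenol-red-free RPMI with 5% fetal bovine serum | Reagent: Cytokine cocktail of IFN-γ, TNF-α and IL-1β | Doses: One compound concentration, pin transfer | Timing: 48 h co-treatment, 10 min post-lysis read | Technique: Luminescent ATP assay (CellTiter-Glo)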
* hit, by the source's call; ? = inconclusive; . = not tested or not shown.

SMILES | T cruzi HTS | YB-1 expr inh | INS-1E rescue
CC1=NN(c2ccccc2)C(=O)C1C (centres undefined) | . | 0.057 | .
COC(=O)C(Cc1c[nH]c2ccccc12)NC(=O)C(NC(=O)C(C)NC(=O)/C=C/C(=O)O)C(C)c1c[nH]c2ccccc12 (centres undefined) | . | -0.23 | .
O=C(O)CSc1n[nH]c(-c2cccs2)n1 | . | -0.55 | .
C[C@H](CO)N1C[C@H](C)[C@@H](CN(C)CC2CCCCC2)Oc2c(NC(=O)NC3CCCCC3)cccc2C1=O | 23 | -0.43 | -13
COc1ccc2c(c1)c(C(=O)ON1C(=O)CCC1=O)c(C)n2C1CC1 | . | 3.8* | .
C[C@H]1CN([C@@H](C)CO)C(=O)Cc2cc(N(C)C)ccc2O[C@@H]1CN(C)Cc1ccc(C(=O)Nc2ccccc2N)cc1 | 70* | -0.18 | 6
COc1cccc(S(=O)(=O)N(C)C[C@@H]2Oc3ncc(-c4cccc(F)c4)cc3C(=O)N([C@H](C)CO)C[C@@H]2C)c1 | 30 | 0.22 | .
C[C@H]1CN([C@@H](C)CO)C(=O)c2cc(NS(=O)(=O)c3cccs3)ccc2O[C@H]1CN(C)Cc1ccccc1 | 6 | -0.022 | -5
C[C@@H]1CCCCO[C@H](CN(C)C(=O)Nc2ccc(C(F)(F)F)cc2)[C@@H](C)CN([C@H](C)CO)C(=O)c2cc(NC(=O)Nc3ccc4c(c3)OCO4)ccc2O1 | 59* | 0.12 | -22
Cc1ccc(S(=O)(=O)Nc2cccc3c2O[C@H](CN(C)Cc2ccc(Oc4ccccc4)cc2)[C@@H](C)CN([C@H](C)CO)C3=O)cc1 | 48 | 19* | -11
C[C@@H]1CCCCO[C@@H](CN(C)S(C)(=O)=O)[C@@H](C)CN([C@H](C)CO)C(=O)c2cc(NC(=O)C3CCCCC3)ccc2O1 | . | -0.34 | -5
C[C@H](CO)N1C[C@H](C)[C@H](CN(C)CC2CCCCC2)Oc2c(NC(=O)Nc3ccc(C(F)(F)F)cc3)cccc2C1=O | 56* | -0.75 | -82
Cc1ccc(S(=O)(=O)Nc2ccc3c(c2)C(=O)N([C@H](C)CO)C[C@H](C)[C@H](CN(C)C(=O)CCCN(C)C)OCCCC[C@@H](C)O3)cc1 | -12 | -0.36 | 2
COC(=O)C1c2c(oc3cc(CO)cc(O)c3c2=O)C=CC1O (centres undefined) | . | 0.37 | .
C[C@H]1CN([C@@H](C)CO)C(=O)c2cccc(NC(=O)Nc3ccc4c(c3)OCO4)c2O[C@H]1CN(C)S(=O)(=O)c1cn(C)cn1 | -13 | 0.078 | 4
C[C@@H]1CCCCO[C@H](CN(C)CC2CCCCC2)[C@@H](C)CN([C@H](C)CO)C(=O)c2cc(NC(=O)c3ccncc3)ccc2O1 | -2 | 6.4* | -2
CC(C)NC(=O)Nc1cccc2c1O[C@@H](CN(C)Cc1ccc(C(=O)Nc3ccccc3N)cc1)[C@@H](C)CN([C@H](C)CO)C2=O | 31 | 0.12 | -14
Cc1noc(C)c1NC(=O)Nc1cccc2c1O[C@H](CN(C)S(=O)(=O)c1ccccc1)[C@H](C)CN([C@@H](C)CO)C2=O | 4 | 0.21 | -2
CN(C)/C=N/n1cnc2sc3c(c2c1=O)CCCC3 | . | -0.76 | .
Cc1noc(C)c1S(=O)(=O)N(C)C[C@@H]1Oc2c(NS(=O)(=O)c3cn(C)cn3)cccc2C(=O)N([C@@H](C)CO)C[C@@H]1C | -27 | -0.25 | 5
CC(C)=CCc1c(-c2ccc(O)cc2O)oc2c(CC=C(C)C)c(O)cc(O)c2c1=O | . | -0.31 | .
CS(=O)(=O)N1N=C(c2ccc(Br)cc2)CC1c1cc2ccccc2nc1Cl (centres undefined) | . | -0.24 | .
C[C@@H]1CCCCO[C@@H](CN(C)C(=O)Nc2cccc3ccccc23)[C@@H](C)CN([C@H](C)CO)C(=O)c2cc(NC(=O)Nc3ccc(C(F)(F)F)cc3)ccc2O1 | -21 | 0.098 | -3
CC(C)NC(=O)N(C)C[C@H]1Oc2c(NC(=O)c3nc4ccccc4s3)cccc2C(=O)N([C@H](C)CO)C[C@@H]1C | 2 | -0.24 | 6
C[C@@H]1CN([C@@H](C)CO)C(=O)c2cccc(NC(=O)c3ccc(-c4nccs4)cc3)c2O[C@@H]1CN(C)C(=O)Nc1ccc(C(F)(F)F)cc1 | 66* | -0.13 | -87
SMILES | T cruzi HTS | YB-1 expr inh | INS-1E rescue
COc1ccc(S(=O)(=O)Nc2ccc3c(c2)CC(=O)N([C@@H](C)CO)C[C@H](C)[C@@H](CN(C)Cc2ccc(C(F)(F)F)cc2)O3)cc1 | 83* | 0.24 | -13
Cc1cc(C)c(OC(=O)/C=C/c2cccs2)c(C)c1 | . | -0.37 | .
C[C@@H]1CN([C@H](C)CO)C(=O)c2cccc(NC(=O)c3ccc(-c4nccs4)cc3)c2O[C@H]1CN(C)Cc1ccccc1 | 39 | -0.22 | -13
C[C@@H]1CN([C@H](C)CO)C(=O)Cc2cc(NC(=O)Cc3cn(C)c4ccccc34)ccc2O[C@@H]1CN(C)S(=O)(=O)c1ccc(Cl)cc1 | 67* | 0.095 | 3
C[C@@H]1CN([C@@H](C)CO)C(=O)Cc2cc(NC(=O)Nc3ccccc3)ccc2O[C@@H]1CN(C)Cc1ccc(C(F)(F)F)cc1 | ? | 0.26 | -4
O=C(N/N=C/c1ccc(-c2cccc(Cl)c2)o1)c1ccccn1 | 85* | 0.067 | 13
COCCOC(=O)N1C(=O)[C@@]2(c3cc(C#Cc4ccc(OC)cc4)ccc31)[C@H](C(N)=O)[C@H]1C(=O)O[C@H](c3ccccc3)[C@H](c3ccccc3)N1[C@@H]2c1ccccc1OCCO | . | 9.5* | .
C[C@@H]1CN([C@H](C)CO)C(=O)Cc2cc(NS(=O)(=O)c3cccs3)ccc2O[C@@H]1CN(C)C(=O)Nc1ccc(C(F)(F)F)cc1 | 11 | 0.034 | -12
C[C@@H]1CN([C@H](C)CO)C(=O)c2cccc(NS(=O)(=O)c3cn(C)cn3)c2O[C@@H]1CN(C)CC1CCCCC1 | 60* | 0.5 | 1
C[C@@H]1CCCCO[C@@H](CN(C)C(=O)Nc2ccccc2)[C@@H](C)CN([C@H](C)CO)C(=O)c2cc(NC(=O)c3ccccc3)ccc2O1 | -9 | -13 | -8
C[C@H](CO)N1C[C@H](C)[C@H](CN(C)Cc2cccc(C(F)(F)F)c2)Oc2ncc(C#Cc3ccccc3)cc2C1=O | 84* | 0.42 | .
CC(Oc1ccc2ccccc2c1)C(=O)NN (centres undefined) | . | -0.57 | .
C[C@H]1CN([C@@H](C)CO)C(=O)c2cc(NC(=O)Nc3ccc4c(c3)OCO4)ccc2O[C@@H]1CN(C)Cc1ccc2c(c1)OCO2 | -2 | -0.097 | -4
CNC[C@H]1Oc2ccc(NS(=O)(=O)c3ccc(Cl)cc3)cc2C(=O)N([C@@H](C)CO)C[C@H]1C | -6 | 0.23 | 3
C[C@@H]1CCCCO[C@@H](CN(C)S(C)(=O)=O)[C@@H](C)CN([C@H](C)CO)C(=O)c2cc(NC(=O)Nc3ccc(C(F)(F)F)cc3)ccc2O1 | 11 | 0.23 | -1
